Assay results published in ChEMBL document CHEMBL1938337, “Discovery of novel, potent, and selective inhibitors of 3-phosphoinositide-dependent kinase (PDK1)” (J Med Chem, 2011).

Experiments:
[1] = biological target: Phosphatidylinositol 4,5-bisphosphate 3-kinase catalytic subunit alpha isoform (Mus musculus, UniProt P42337); experiment: Inhibition of mouse PI3Kalpha after 30 mins by fluorescence polarization assay
How it was run: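 Mouse PI3Kα 0.5 nM with 30 μM PIP₂, 5 mM MgCl₂, 200 μM ATP, 30 min at room temperature (~22 °C); stopped with 10 mM EDTA. Then 3 min with detector mix of 480 nM GST-Grp1 PH domain and 12 nM TAMRA-PIP₃. Fluorescence polarization read in 50 mM Hepes pH 7.4, 150 mM NaCl, 5 mM DTT, 0.05% CHAPS. Duplicate points, nonlinear regression fit.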

[2] = biological target: cAMP-dependent protein kinase catalytic subunit alpha (Homo sapiens) (UniProt P17612); experiment: Inhibition of PRKACA at 1 uM
[3] = biological target: T1, Serine/threonine-protein kinase Chk1 (Homo sapiens) (UniProt O14757); experiment: Inhibition of CHEK1 at 1 uM
T1 sequence (whole entry): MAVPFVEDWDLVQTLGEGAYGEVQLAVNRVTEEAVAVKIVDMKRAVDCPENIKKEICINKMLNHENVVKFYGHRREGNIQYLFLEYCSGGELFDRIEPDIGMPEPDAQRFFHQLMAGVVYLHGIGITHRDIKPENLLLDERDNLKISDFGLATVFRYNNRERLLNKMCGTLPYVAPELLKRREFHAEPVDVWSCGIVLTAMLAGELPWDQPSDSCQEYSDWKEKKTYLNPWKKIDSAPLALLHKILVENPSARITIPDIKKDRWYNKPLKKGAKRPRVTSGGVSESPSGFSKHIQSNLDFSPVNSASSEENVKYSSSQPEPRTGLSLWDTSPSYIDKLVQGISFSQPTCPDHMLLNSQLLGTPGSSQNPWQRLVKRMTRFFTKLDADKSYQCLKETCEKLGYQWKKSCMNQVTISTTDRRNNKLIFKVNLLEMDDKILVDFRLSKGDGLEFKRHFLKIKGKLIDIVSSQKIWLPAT

[4] = biological target: Tyrosine-protein kinase Lck (Homo sapiens) (UniProt P06239); experiment: Inhibition of LCK at 1 uM
[5] = biological target: Angiopoietin-1 receptor (Homo sapiens) (UniProt Q02763); experiment: Inhibition of TEK at 1 uM
[6] = biological target: Ephrin type-A receptor 2 (Homo sapiens) (UniProt P29317); experiment: Inhibition of EPHA2 at 1 uM
[7] = biological target: Insulin receptor (Homo sapiens) (UniProt P06213); experiment: Inhibition of INSR at 1 uM
Aurora kinase A = biological target: T2, Aurora kinase A (Homo sapiens, UniProt O14965); experiment: Inhibition of Aurora A
T2 sequence (O14965 whole entry): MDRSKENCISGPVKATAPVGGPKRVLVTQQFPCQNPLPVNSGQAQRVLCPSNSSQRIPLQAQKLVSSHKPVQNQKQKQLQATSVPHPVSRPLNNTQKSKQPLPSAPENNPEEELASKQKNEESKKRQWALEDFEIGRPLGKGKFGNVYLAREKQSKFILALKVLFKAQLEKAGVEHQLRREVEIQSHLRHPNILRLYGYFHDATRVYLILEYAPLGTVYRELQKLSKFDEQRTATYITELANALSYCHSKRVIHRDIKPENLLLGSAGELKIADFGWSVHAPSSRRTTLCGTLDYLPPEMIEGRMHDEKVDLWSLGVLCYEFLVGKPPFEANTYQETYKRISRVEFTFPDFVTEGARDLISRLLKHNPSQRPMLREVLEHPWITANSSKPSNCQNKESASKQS

Chain of Phosphatidylinositol 4,5-bisphosphate 3-kinase catalytic subunit alpha isoform (P42337 whole entry, the tested form may be a part, canonical isoform): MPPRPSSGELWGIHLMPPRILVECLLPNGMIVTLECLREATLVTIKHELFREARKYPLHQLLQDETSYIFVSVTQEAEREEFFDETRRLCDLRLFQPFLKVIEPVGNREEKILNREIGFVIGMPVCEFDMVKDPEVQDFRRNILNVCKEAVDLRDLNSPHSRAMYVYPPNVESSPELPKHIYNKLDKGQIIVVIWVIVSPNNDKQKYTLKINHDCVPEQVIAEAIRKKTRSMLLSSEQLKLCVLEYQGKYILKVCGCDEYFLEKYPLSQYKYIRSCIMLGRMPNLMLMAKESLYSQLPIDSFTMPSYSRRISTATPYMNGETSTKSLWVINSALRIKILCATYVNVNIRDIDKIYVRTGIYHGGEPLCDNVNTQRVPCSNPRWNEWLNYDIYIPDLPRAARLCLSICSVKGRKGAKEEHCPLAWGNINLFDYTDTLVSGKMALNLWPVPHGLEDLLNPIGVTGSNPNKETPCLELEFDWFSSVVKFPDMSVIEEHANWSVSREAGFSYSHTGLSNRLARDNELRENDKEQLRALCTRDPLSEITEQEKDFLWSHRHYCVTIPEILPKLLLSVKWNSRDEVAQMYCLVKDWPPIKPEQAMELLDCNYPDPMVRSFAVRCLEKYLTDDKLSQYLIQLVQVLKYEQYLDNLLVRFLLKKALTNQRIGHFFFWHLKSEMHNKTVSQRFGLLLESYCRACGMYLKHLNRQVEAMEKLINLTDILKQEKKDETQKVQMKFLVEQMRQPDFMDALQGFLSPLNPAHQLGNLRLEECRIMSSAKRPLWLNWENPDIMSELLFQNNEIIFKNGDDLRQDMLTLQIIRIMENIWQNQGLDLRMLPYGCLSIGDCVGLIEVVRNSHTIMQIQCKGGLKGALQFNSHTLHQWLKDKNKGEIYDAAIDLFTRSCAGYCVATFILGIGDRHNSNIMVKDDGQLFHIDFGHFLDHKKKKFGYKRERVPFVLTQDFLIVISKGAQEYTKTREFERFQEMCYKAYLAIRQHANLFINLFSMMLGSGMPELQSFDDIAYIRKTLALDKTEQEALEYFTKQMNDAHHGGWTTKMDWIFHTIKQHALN
Chain of Ephrin type-A receptor 2 (Homo sapiens) (P29317 whole entry): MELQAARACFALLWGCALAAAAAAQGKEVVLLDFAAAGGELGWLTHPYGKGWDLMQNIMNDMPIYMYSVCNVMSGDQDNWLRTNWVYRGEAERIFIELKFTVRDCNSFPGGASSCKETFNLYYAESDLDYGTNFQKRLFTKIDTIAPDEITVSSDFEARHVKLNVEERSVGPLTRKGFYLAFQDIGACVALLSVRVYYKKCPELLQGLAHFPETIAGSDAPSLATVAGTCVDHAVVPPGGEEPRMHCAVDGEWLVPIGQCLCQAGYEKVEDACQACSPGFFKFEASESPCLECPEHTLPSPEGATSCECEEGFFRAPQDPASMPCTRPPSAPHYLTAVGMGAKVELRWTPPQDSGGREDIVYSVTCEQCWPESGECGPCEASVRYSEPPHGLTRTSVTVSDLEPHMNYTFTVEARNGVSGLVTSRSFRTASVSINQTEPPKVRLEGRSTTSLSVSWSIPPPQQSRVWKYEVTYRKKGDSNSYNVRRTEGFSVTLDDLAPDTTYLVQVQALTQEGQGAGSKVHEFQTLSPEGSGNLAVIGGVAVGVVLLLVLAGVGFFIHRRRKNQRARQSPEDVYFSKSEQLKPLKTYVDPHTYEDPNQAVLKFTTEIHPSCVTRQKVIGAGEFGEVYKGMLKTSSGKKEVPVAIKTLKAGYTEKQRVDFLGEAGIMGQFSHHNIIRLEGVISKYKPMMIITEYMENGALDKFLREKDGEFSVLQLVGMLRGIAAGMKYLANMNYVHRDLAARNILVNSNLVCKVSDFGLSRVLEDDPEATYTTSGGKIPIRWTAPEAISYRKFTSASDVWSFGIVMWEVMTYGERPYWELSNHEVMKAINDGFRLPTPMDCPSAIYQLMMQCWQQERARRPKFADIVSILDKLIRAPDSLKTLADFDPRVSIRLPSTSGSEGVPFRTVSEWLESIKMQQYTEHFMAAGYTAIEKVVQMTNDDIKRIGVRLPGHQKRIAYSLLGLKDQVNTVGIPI
Chain of Tyrosine-protein kinase Lck (Homo sapiens) (P06239 2-509 limits assumed): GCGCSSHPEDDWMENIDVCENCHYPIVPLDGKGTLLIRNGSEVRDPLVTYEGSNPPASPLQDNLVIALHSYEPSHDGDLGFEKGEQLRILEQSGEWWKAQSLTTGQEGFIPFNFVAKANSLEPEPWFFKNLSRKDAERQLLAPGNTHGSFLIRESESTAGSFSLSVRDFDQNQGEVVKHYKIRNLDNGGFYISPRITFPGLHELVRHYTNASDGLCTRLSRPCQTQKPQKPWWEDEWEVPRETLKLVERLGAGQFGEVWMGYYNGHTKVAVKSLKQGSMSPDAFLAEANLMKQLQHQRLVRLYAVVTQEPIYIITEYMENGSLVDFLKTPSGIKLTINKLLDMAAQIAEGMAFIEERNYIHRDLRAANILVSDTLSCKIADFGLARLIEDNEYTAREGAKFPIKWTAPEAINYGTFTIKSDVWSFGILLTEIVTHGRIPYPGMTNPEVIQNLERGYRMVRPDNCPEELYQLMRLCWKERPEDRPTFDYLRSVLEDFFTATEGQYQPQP
Chain of Insulin receptor (Homo sapiens) (P06213 28-758 limits assumed): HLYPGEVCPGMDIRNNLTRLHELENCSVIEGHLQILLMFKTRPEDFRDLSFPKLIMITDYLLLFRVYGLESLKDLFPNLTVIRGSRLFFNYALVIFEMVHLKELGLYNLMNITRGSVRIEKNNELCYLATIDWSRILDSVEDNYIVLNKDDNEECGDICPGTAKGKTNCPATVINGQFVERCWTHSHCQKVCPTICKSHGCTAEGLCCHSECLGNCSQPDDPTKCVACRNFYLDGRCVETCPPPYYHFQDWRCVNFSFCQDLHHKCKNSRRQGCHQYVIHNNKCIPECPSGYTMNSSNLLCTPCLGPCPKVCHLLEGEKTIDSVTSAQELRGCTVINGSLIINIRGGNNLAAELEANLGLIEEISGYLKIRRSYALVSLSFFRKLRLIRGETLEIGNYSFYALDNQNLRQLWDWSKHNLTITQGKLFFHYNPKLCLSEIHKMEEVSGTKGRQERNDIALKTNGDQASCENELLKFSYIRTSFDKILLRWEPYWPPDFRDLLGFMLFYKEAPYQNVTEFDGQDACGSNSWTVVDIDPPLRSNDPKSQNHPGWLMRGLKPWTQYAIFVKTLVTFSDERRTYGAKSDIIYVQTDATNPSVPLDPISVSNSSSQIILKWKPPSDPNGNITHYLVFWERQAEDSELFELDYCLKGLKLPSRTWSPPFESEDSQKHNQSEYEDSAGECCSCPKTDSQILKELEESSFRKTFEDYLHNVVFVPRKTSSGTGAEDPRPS
Chain of Insulin receptor (Homo sapiens) (P06213 763-1382 limits assumed): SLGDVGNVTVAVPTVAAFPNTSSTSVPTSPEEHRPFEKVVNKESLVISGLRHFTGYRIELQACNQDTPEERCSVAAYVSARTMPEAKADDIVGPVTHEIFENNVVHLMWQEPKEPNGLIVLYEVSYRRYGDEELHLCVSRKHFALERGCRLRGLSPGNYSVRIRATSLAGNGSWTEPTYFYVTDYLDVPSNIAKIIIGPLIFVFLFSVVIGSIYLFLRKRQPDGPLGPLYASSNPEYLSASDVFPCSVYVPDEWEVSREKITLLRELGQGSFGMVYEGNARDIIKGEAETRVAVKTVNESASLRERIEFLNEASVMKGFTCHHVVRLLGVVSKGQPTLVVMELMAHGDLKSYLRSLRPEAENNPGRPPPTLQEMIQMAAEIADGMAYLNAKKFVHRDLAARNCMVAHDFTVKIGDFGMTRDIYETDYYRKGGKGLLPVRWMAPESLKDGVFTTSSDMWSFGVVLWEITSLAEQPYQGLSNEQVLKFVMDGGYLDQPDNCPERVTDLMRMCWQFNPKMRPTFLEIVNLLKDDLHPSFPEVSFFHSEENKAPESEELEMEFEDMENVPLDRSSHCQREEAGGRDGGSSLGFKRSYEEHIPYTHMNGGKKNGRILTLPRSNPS
Chain of Angiopoietin-1 receptor (Homo sapiens) (Q02763 whole entry): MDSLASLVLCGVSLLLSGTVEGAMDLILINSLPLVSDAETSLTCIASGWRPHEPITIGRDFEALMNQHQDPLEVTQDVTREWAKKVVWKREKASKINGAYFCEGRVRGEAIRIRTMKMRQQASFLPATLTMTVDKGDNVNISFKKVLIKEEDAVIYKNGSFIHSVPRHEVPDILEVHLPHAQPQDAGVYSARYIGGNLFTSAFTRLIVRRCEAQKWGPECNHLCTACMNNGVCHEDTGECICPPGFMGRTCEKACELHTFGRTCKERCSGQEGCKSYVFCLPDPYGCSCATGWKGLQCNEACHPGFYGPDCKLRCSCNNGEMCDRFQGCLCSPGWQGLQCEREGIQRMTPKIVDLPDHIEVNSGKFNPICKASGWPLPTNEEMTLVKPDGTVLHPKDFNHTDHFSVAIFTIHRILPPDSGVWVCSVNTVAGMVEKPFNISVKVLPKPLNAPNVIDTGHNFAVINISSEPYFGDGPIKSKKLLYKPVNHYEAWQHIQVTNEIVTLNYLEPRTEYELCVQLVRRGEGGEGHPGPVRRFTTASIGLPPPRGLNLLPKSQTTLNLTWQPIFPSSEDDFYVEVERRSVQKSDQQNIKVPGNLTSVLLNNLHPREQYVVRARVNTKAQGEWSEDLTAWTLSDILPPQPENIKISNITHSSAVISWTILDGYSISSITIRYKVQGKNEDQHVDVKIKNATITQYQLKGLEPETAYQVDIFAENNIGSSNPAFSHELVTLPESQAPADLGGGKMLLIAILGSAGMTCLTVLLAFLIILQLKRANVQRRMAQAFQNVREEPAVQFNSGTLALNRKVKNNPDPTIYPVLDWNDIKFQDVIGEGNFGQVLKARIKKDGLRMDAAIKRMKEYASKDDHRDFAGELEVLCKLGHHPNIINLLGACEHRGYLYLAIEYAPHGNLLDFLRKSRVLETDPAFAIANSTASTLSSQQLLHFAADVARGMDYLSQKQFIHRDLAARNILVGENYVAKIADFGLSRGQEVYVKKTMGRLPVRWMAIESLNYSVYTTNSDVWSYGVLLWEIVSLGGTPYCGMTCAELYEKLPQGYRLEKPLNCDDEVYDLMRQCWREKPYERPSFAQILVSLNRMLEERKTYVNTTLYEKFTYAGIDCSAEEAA

Ki [1] [nM] | inhibition [2] [%] | inhibition [3] [%] | inhibition [4] [%] | inhibition [5] [%] | inhibition [6] [%] | inhibition [7] [%] | IC50 (Aurora kinase A) [nM] | Structure (SMILES)
130 | 74 | 38 | 27 | 10 | 7 | 4 | 140 | CC(C)n1cc(C(=O)c2cncc(N[C@@H]3CCN(C=O)[C@@H]3c3ccc(F)cc3)n2)c2c(N)ncnc21
1900 | 30 | 7 | 11 | 5 | 3 | 4 | 820 | CC(=O)N1CC[C@@H](Nc2cncc(C(=O)c3cn(C(C)C)c4ncnc(N)c34)n2)[C@H]1c1ccccc1
1300 | 58 | 24 | 22 | 19 | 1 | 3 | 460 | CC(=O)N1CC[C@@H](Nc2cncc(C(=O)c3cn(C(C)C)c4ncnc(N)c34)n2)[C@H]1c1ccc(F)cc1
